Assay results reported in article PMC7594119 (ACS Omega, 2020).

How the values were obtained:
CDK6 [1] = target: T1, CDK6 (Homo sapiens, UniProt Q00534); test: Kinase inhibition; type: biochemical
How it was run: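 Purified recombinant CDK6 (pET28a+, E. coli Codon+ expression, Ni-NTA) at 1 μM was incubated with 50 μM fresh ATP and increasing test compound (0–10 μM) for 1 h at 25 °C. Malachite green stopped the reaction, with colour developed 15–20 min at room temperature.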

CDK6 [2] = target: T1, CDK6; test: Fluorescence quenching binding studies with CDK6; conditions: for Kq (bimolecular quenching rate constant): Kq=Ksv/τ0; for ΔG: van't Hoff; for Kd: K (binding constant, modified Stern–Volmer)
CDK6 [3] = target: T1, CDK6; test: Isothermal titration calorimetry with CDK6; conditions: ITC, 25 °C, one binding site model
How it was run: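 Recombinant CDK6 was expressed from pET28a+ in E. coli Codon+ cells (IPTG induction at 18 °C) and purified on Ni-NTA. Protein was dialysed against 25 mM Tris, 200 mM MgCl2, with ligand dissolved in the same buffer and 1% v/v DMSO added to protein. At 25 °C, 500 μM test compound in the syringe was titrated into 15 μM CDK6. Buffer-titration heats were subtracted before fitting n, ΔH and Ka.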

MCF-7 cells [4] = test: Cell viability MTT assay, MCF-7; type: cell-based; conditions: Homo sapiens, MCF7, 72 h, read-out: IC50, cell viability
How it was run: (§1)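 Cells were seeded at 5000–5500/well in 96-well plates and exposed to test compound (0–250 μM) for 72 h. MTT (from 5 mg/mL stock in PBS, pH 7.4) was added for 4–5 h. Formazan was dissolved in DMSO and OD read at 570 nm, then converted to % viability. Data are mean ±SD, n = 3.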

A549 cells [5] = test: Cell viability MTT assay, A549; type: cell-based; conditions: Homo sapiens, A549, 72 h, read-out: IC50, cell viability
How it was run: as §1

MCF-7 cells [6] = test: Annexin-V/PI staining apoptosis, MCF-7; type: cell-based; conditions: MCF-7, IC50 concentration, 48 h
How it was run: (§2)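 MCF-7 and A549 cells were treated with test compound or vehicle for 48 h, then harvested. They were stained with annexin-V/PI and analysed by flow cytometry to quantify apoptotic cells.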

A549 cells [7] = test: Annexin-V/PI staining apoptosis, A549; type: cell-based, human; conditions: A549, IC50 concentration, 48 h
How it was run: as §2

[8] = test system: CDK6 expression in MCF-7 cells; test: CDK6 protein expression; type: cell-based; conditions: MCF-7, IC50 dose
How it was run: (§3)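 MCF-7 and A549 cells were treated with test compound or vehicle for a stipulated time, then harvested by trypsinization. They were lysed in RIPA buffer and protein was quantified by BCA. CDK6 was detected by Western blot with anti-CDK6 antibody, and band intensity was normalized to β-actin loading control.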

[9] = test system: CDK6 expression in A549 cells; test: CDK6 protein expression; type: cell-based, human; conditions: A549, IC50 dose
How it was run: as §3

MCF-7 cells [10] = test: ROS determination; type: cell-based; conditions: MCF-7, IC50 dose, 5–6 h
How it was run: (§4)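 MCF-7 and A549 cells were treated with test compound or DMSO vehicle for 5–6 h. They were then loaded with 10 μM H2DCFDA for 30 min, trypsinized, and washed twice with PBS. Total ROS was measured by flow cytometry.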

A549 cells [11] = test: ROS determination; type: cell-based, human; conditions: A549, IC50 dose, 5–6 h
How it was run: as §4

MCF-7 cells [12] = test: Colony formation assay, MCF-7; type: cell-based; conditions: MCF-7, IC50 concentration, 8–10 days
How it was run: (§5)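 MCF-7 or A549 cells were plated at about 1000–1500 cells/well in 6-well plates. They were treated with test compound for 8–10 days at 37 °C, 5% CO2, with DMSO as vehicle control. Colonies were fixed with 100% methanol, stained with crystal violet, and counted by image analysis relative to vehicle.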

A549 cells [13] = test: Colony formation assay, A549; type: cell-based, human; conditions: A549, IC50 concentration, 8–10 days
How it was run: as §5

[14] = van't Hoff plot over 15, 25, 30 °C, same value printed at each temperature

T1 sequence (Q00534 whole entry): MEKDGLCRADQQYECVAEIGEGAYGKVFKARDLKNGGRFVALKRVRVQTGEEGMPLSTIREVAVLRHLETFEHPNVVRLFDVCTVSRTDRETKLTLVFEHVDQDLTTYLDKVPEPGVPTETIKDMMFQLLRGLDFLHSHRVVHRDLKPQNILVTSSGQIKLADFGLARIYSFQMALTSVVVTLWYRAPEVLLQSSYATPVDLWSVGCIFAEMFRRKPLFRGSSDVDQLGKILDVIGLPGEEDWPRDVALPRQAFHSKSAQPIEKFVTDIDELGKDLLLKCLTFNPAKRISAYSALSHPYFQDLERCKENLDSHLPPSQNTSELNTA

O=c1c(O)c(-c2ccc(O)c(O)c2)oc2cc(O)cc(O)c12 [quercetin]
IC50 (CDK6 [1]): 5.89 µM | Ksv (Stern–Volmer constant) (CDK6 [2]; 15 °C): 16.3 10^4 M^–1 | n (number of binding sites) (CDK6 [2]; 15 °C): 1.35 | Kq (bimolecular quenching rate constant) (CDK6 [2]; 15 °C): 6.03 10^13 M^–1 s^–1 | ΔG (CDK6 [2]; 15 °C): –9.400 kcal mol^–1 | Ksv (Stern–Volmer constant) (CDK6 [2]; 25 °C): 13.6 10^4 M^–1 | TΔS (CDK6 [2]; 25 °C): 2.46 kcal mol^–1 | n (number of binding sites) (CDK6 [2]; 25 °C): 1.33 | Kq (bimolecular quenching rate constant) (CDK6 [2]; 25 °C): 5.03 10^13 M^–1 s^–1 | ΔG (CDK6 [2]; 25 °C): –9.482 kcal mol^–1 | Ksv (Stern–Volmer constant) (CDK6 [2]; 30 °C): 12.2 10^4 M^–1 | TΔS (CDK6 [2]; 30 °C): 2.50 kcal mol^–1 | n (number of binding sites) (CDK6 [2]; 30 °C): 1.33 | Kq (bimolecular quenching rate constant) (CDK6 [2]; 30 °C): 4.51 10^13 M^–1 s^–1 | ΔG (CDK6 [2]; 30 °C): –9.524 kcal mol^–1 | Kd (CDK6 [2]; 15 °C): 76.9 nM | Kd (CDK6 [2]; 25 °C): 104 nM | Kd (CDK6 [2]; 30 °C): 143 nM | ΔH (CDK6 [2]; [14]): –7.019 kcal mol^–1 | ΔS (CDK6 [2]; [14]): 8.267 cal mol^–1 K^–1 | ΔH (CDK6 [3]): -112000 ± 457 cal/mol | ΔS (CDK6 [3]): −351 cal/mol/deg | IC50 (MCF-7 cells [4]): 41.8 ± 2.21 µM | IC50 (A549 cells [5]): 52.4 ± 2.44 µM | cells in which apoptosis is induced (MCF-7 cells [6]): ~21.10% | cells in which apoptosis is induced (A549 cells [7]): ~16.22% | effect on CDK6 expression [8]: decreases the CDK6 expression | effect on CDK6 expression [9]: decreases the CDK6 expression | effect on ROS production (MCF-7 cells [10]): decreases the production of ROS | effect on ROS production (A549 cells [11]): decreases the production of ROS | effect on colonization (colony formation) (MCF-7 cells [12]): significantly decreases the colonization | effect on colonization (colony formation) (A549 cells [13]): significantly decreases the colonization
